According to ChEMBL document CHEMBL4330146, “Identification of α-Glucosidase Inhibitors in Machilus litseifolia by Combined Use of High-Resolution α-Glucosidase Inhibition Profiling and HPLC-PDA-HRMS-SPE-NMR” (J Nat Prod, 2019):

Test: Inhibition of yeast alpha-glucosidase pre-incubated for 10 mins followed by pNPG substrate addition and measured every 30 secs for 35 mins
Parameters: species or system Saccharomyces cerevisiae
In short: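 S. cerevisiae α-glucosidase (enzyme solution 2.0 U/mL) in 100 mM phosphate buffer, pH 7.5, with NaN3. Serial DMSO dilutions, nine concentrations, in triplicate. Preincubated 10 min at 28 °C, then p-NPG added (substrate solution 10 mM). A405 read every 30 s for 35 min. Inhibition taken from rate slope versus enzyme–substrate blanks; IC50 from three-parameter curve fit.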
`C[C@@H]1O[C@@H](Oc2c(-c3ccc(O)cc3)oc3cc(O)cc(O)c3c2=O)[C@H](OC(=O)/C=C/c2ccc(O)cc2)[C@H](O)[C@H]1OC(=O)/C=C/c1ccc(O)cc1` showed an IC50 of 12.9 µM.
`COc1ccc(-c2oc3cc(O)cc(O)c3c(=O)c2O[C@@H]2O[C@@H](C)[C@H](OC(=O)/C=C\c3ccc(O)cc3)[C@@H](O)[C@H]2OC(=O)/C=C/c2ccc(O)cc2)cc1O` showed an IC50 of 28.2 µM.
Work on `C[C@@H]1O[C@@H](Oc2c(-c3ccc(O)cc3)oc3cc(O)cc(O)c3c2=O)[C@H](OC(=O)/C=C/c2ccc(O)cc2)[C@H](O)[C@H]1OC(=O)/C=C\c1ccc(O)cc1` yielded an IC50 of 16.1 µM.
In the case of `COc1ccc(-c2oc3cc(O)cc(O)c3c(=O)c2O[C@@H]2O[C@@H](C)[C@H](OC(=O)/C=C/c3ccc(O)cc3)[C@@H](O)[C@H]2OC(=O)/C=C/c2ccc(O)cc2)cc1`, the IC50 is reported as 26.9 µM.
Molecule `COc1ccc(-c2oc3cc(O)cc(O)c3c(=O)c2O[C@@H]2O[C@@H](C)[C@H](OC(=O)/C=C/c3ccc(O)cc3)[C@@H](O)[C@H]2OC(=O)/C=C\c2ccc(O)cc2)cc1` has an IC50 of 10.1 µM.
With `COc1ccc(-c2oc3cc(O)cc(O)c3c(=O)c2O[C@@H]2O[C@@H](C)[C@H](OC(=O)/C=C\c3ccc(O)cc3)[C@@H](O)[C@H]2OC(=O)/C=C/c2ccc(O)cc2)cc1` the IC50 was 6.8 µM.
With `COc1ccc(-c2oc3cc(O)cc(O)c3c(=O)c2O[C@@H]2O[C@@H](C)[C@H](OC(=O)/C=C\c3ccc(O)cc3)[C@@H](O)[C@H]2OC(=O)/C=C\c2ccc(O)cc2)cc1` the IC50 was 5.9 µM.
For `C[C@@H]1O[C@@H](Oc2c(-c3ccc(O)cc3)oc3cc(O)cc(O)c3c2=O)[C@H](OC(=O)/C=C\c2ccc(O)cc2)[C@H](O)[C@H]1OC(=O)/C=C/c1ccc(O)cc1`, the IC50 was 35.3 µM.
`C[C@H]1O[C@H](O[C@H]2[C@H](O)[C@@H](O)[C@@H](O[C@H]3[C@H](O)[C@@H](O)C(O)O[C@@H]3CO)O[C@@H]2CO)[C@H](O)[C@@H](O)[C@@H]1N[C@H]1C=C(CO)[C@@H](O)[C@H](O)[C@H]1O` (some centres undefined) [ACARBOSE] gave an IC50 of 266 µM.
